ABCB1 inh = inhibitors of human ABCB1 transporter, ABCG2 counter-screen; AID 1326; inhibition, % at 6.6 µM; CCRF-Adr cells, JC-1 efflux, flow cytometry; 0.067% of 190,000 active; in the data active = inhibition above about 40%;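 note: 0% = vehicle and 100% = reference inhibitor; higher value means more JC-1 retained so stronger ABCB1 efflux block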
Target sequence (P08183 whole entry, looked up): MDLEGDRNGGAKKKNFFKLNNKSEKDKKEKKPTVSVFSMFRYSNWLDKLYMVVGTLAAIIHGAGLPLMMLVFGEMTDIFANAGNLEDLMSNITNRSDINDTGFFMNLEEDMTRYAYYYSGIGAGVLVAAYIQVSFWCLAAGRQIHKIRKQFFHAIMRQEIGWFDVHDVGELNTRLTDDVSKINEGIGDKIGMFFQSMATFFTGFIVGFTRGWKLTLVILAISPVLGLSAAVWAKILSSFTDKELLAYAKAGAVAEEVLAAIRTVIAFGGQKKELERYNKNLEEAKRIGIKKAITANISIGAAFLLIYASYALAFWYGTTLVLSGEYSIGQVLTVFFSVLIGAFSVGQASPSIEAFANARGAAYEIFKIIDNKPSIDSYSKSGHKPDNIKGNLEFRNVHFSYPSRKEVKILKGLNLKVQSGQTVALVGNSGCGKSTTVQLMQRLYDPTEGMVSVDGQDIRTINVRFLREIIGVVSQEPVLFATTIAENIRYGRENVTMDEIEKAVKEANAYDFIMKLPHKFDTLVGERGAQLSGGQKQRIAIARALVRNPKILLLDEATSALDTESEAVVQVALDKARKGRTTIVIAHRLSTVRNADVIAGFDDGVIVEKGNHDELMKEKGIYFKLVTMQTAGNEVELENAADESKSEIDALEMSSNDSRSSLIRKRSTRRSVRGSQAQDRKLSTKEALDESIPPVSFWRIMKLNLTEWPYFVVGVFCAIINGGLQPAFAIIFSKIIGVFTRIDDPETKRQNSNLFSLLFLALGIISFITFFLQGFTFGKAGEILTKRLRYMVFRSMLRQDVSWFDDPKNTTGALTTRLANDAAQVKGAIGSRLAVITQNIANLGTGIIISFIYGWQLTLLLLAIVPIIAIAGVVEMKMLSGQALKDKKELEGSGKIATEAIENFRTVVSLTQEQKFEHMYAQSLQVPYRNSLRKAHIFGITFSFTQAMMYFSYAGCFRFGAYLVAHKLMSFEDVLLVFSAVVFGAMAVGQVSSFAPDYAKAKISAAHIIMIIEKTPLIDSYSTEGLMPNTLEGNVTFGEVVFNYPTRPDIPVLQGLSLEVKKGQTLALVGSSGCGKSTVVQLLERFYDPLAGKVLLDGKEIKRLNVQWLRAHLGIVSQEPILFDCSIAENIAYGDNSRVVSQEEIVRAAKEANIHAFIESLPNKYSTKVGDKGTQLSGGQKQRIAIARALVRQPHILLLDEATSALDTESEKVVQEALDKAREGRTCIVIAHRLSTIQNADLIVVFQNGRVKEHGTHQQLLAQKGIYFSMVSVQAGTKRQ
FLuc stim CS = firefly luciferase counter-screen for stimulation assays. 200,000 tested, under 10 active. ATPlite luciferase biochemical, luminescence, 10 min; 0 = ATP-free wells, 1 = DMSO control. activation factor at 10 µM. P08659;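 active = luciferase activation factor, scaled between plate controls, of at least 2 with compound at 10 µM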
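System: luciferase plus luciferin reagent, cell-free; medium: PBS as buffer for the ATP substrate; dosing: test compounds dosed from 2 mM stocks in 100% DMSO; timing: 10 min post-reagent at room temperature; measured by: luminescence measurement of luciferase light output; evaluation: luciferase activation, seen as luminescence increase over controls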
ABCB6 inh 2 = blocks the human ABCB6 transporter. Q9NP58. K562-ABCB6 porphyrin accumulation, flow cytometry, 1 h; stronger effect = lower value. fluorescence ratio to DMSO, % at 10 µM. 0.19% of 360,000 active. AID 602162;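 active = fluorescence ratio to DMSO below 75%, the collection mean minus 3 SD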;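 note: signal is porphyrin accumulated inside mitochondria; 100% equals median channel fluorescence of DMSO control wells; lower ratio means ABCB6 inhibition with less porphyrin fluorescence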
ABCG2 inh = inhibitors of human ABCG2 transporter, ABCB1 counter-screen; inhibition, % at 6.6 µM; IgMXP3 cells, JC-1 efflux, flow cytometry; 0.1% of 190,000 active;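 active = inhibition above 80%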;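 note: 0% = DMSO and 100% = nicardipine control wells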
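Test system: IgMXP3 (ABCG2) plus far-red-tagged CCRF-Adr (ABCB1) cells / Amount: 3 million cells/mL in well / Reagent: JC-1 transporter substrate / Timing: 10 min compound exposure, 25 °C / Signal: flow cytometry, 530 nm JC-1 signal / Read-out: percent efflux inhibition, scaled nicardipine 100% to DMSO 0% / Benchmarks: nicardipine as high control, DMSO as low control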
FLuc inh counter = Photinus pyralis luciferase inhibition counter-screen. P08659. ATPLite firefly luciferase biochemical luminescence, 10 min. inhibition, % at 10 µM. 1.5% of 200,000 active. AID 1006;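 active = inhibition above about 50% when tested at 10 µM, limit read from the data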
Diaphorase act = activates diaphorase or chemically reduces, flagging diaphorase assay artifacts; activation factor at 20 µM; 0.005% of 190,000 active; Diaphorase/resazurin coupled assay, resorufin fluorescence, 16 min; stronger effect = higher value; 1 = vehicle wells, 0 = NADH-free wells; AID 1229;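 active = diaphorase activity raised at least twofold by the compound at 20 µM; inactive = activation factor below 2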
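Material: bacterial diaphorase enzyme (C. kluyveri); amount: enzyme 0.07 U/mL final; reagent: NADH substrate 0.114 mM plus resazurin dye 0.1 mM, final; doses: single compound dose of 20 µM, 1% DMSO final; timing: 16 min enzyme reaction, ambient temperature; measured by: fluorescence of resorufin, 544 nm excitation, 590 nm emission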
Active calls of the source: *. This is one part of a sample in which hits are shown more often than they occur.

What do the screens show for `C/C(=N\Nc1cccc2cccnc12)c1ccccc1O`?
ABCB1 inh: -0.5; FLuc stim CS: 0.3; ABCB6 inh 2: 101.0; ABCG2 inh: 1.6; FLuc inh counter: 68.5*; Diaphorase act: 0.8

What do the screens show for `O=C(N/N=C/c1ccc2c(c1)OCO2)c1ccc2ccccc2n1`?
ABCB1 inh: -0.6; FLuc stim CS: 0.3; ABCB6 inh 2: 98.0; ABCG2 inh: -1.1; FLuc inh counter: 66.8*; Diaphorase act: 0.9

How did CSc1ccc(/C=N/NC(=O)c2cccc(O)c2)cc1 do in these assays?
ABCB1 inh: -0.2; FLuc stim CS: 0.1; ABCB6 inh 2: 87.0; ABCG2 inh: 0.4; FLuc inh counter: 91.1*; Diaphorase act: 1

What do the screens show for `Oc1[nH]c2ccccc2c1N=Nc1ccccn1`?
ABCB6 inh 2: 89.0

Results for CC(=O)OCC(=O)C1(O)CCC2C3CCC4=CC(=O)CCC4(C)C3(F)C(O)CC21C (centres undefined) ?
ABCB6 inh 2: 101.0

How did c1ccc(CCNCc2ccco2)nc1 do in these assays?
ABCB6 inh 2: 98.0

What do the screens show for `COc1ccc(-n2c(SCC(=O)N3CCOCC3)nc3ccccc3c2=O)cc1`?
ABCB6 inh 2: 107.0

What do the screens show for `Cc1ccc2c(c1)sc(=NC(=O)c1cccs1)n2C`?
ABCB1 inh: -0.4; FLuc stim CS: 0.1; ABCB6 inh 2: 92.0; ABCG2 inh: 1.5; FLuc inh counter: 94.6*; Diaphorase act: 0.9

Results for Clc1ccc(-n2nnc(-c3nccs3)n2)cc1Cl ?
ABCB1 inh: 0.3; FLuc stim CS: 0.4; ABCB6 inh 2: 99.0; ABCG2 inh: 2.0; FLuc inh counter: 59.0*; Diaphorase act: 0.9

What do the screens show for `Cc1ccc2nc(NC(=S)NC(=O)c3ccc(OC(C)C)cc3)sc2c1`?
ABCB6 inh 2: 95.0

Results for O=C(O)CCc1ccc(S(=O)(=O)Nc2ccccc2N2CCCCC2)cc1 ?
ABCB6 inh 2: 96.0

How did CCN=C1S/C(=C/c2ccc(-c3ccc(Cl)cc3C(=O)O)o2)C(=O)N1CC do in these assays?
ABCB6 inh 2: 71.0*

How did Cc1cc(NC(=O)C2CC(=O)OC2c2ccccc2)no1 (centres undefined) do in these assays?
ABCB1 inh: 0.3; FLuc stim CS: 1; ABCB6 inh 2: 74.0*; ABCG2 inh: 6.0; FLuc inh counter: -3.6; Diaphorase act: 0.9

What do the screens show for `CCOc1ccc(S(=O)(=O)N(C)c2ccc(OCC(=O)Nc3nccs3)cc2)cc1`?
ABCB1 inh: 1.8; FLuc stim CS: 1; ABCB6 inh 2: 94.0; ABCG2 inh: 12.5; FLuc inh counter: -0.3; Diaphorase act: 0.8

Results for CC1CCCC(NC(=O)COC(=O)/C=C/c2ccc([N+](=O)[O-])cc2)C1C (centres undefined) ?
ABCB6 inh 2: 97.0

What do the screens show for `CNc1nc(-c2ccccc2)[n+](-c2ccc(C)cc2)s1`?
ABCB1 inh: 4.1; FLuc stim CS: 0.1; ABCB6 inh 2: 98.0; ABCG2 inh: 2.4; FLuc inh counter: 88.8*; Diaphorase act: 0.7

How did CN(C)c1ccc(/C=N/NC(=O)c2ccco2)cc1 do in these assays?
ABCB1 inh: 0.9; FLuc stim CS: 0.2; ABCB6 inh 2: 99.0; ABCG2 inh: 12.5; FLuc inh counter: 84.4*; Diaphorase act: 0.9

Results for COc1ccc2c(C(=O)CCl)c[nH]c2c1 ?
ABCB6 inh 2: 113.0

How did COC(=O)CC1=NN(c2nc3ccccc3s2)C(=O)/C1=C/N(C)C do in these assays?
ABCB1 inh: -0.7; FLuc stim CS: 0.3; ABCB6 inh 2: 98.0; ABCG2 inh: 0.5; FLuc inh counter: 71.9*; Diaphorase act: 0.9

Results for O=C(Nc1nccs1)c1ccc(-c2ccc(F)cc2)o1 ?
ABCB1 inh: 0.1; FLuc stim CS: 0.2; ABCB6 inh 2: 97.0; ABCG2 inh: 3.2; FLuc inh counter: 78.1*; Diaphorase act: 0.9

Results for NC(=S)N/N=C/c1c[nH]c2ccc(OCc3ccccc3)cc12 ?
ABCB6 inh 2: 99.0

What do the screens show for `O=C(COC(=O)c1ccc2ccccc2n1)c1ccccc1`?
ABCB1 inh: 1.4; FLuc stim CS: 0.4; ABCB6 inh 2: 96.0; ABCG2 inh: 9.8; FLuc inh counter: 60.0*; Diaphorase act: 1

How did Cc1ccc(OCC(=O)N2CCc3ccccc32)cc1 do in these assays?
ABCB1 inh: 1.0; FLuc stim CS: 0.2; ABCB6 inh 2: 99.0; ABCG2 inh: 4.2; FLuc inh counter: 78.0*; Diaphorase act: 1

What do the screens show for `O=c1c2c(ncn2C2CCCC2)n(Cc2ccccc2)c(=O)n1CCOc1ccccc1`?
ABCB1 inh: 5.4; FLuc stim CS: 1; ABCB6 inh 2: 101.0; ABCG2 inh: 55.2; FLuc inh counter: -2.9; Diaphorase act: 0.9

What do the screens show for `C=CCNC(=O)c1ccc(N(C)S(=O)(=O)c2ccc(OC)cc2)cc1`?
ABCB1 inh: 0.3; FLuc stim CS: 1.1; ABCB6 inh 2: 61.0*; ABCG2 inh: 0.6; FLuc inh counter: -5.4; Diaphorase act: 0.9

How did Oc1c(/C=N/Nc2cccc3cccnc23)ccc2ccccc12 do in these assays?
ABCB1 inh: -7.2; FLuc stim CS: 0.9; ABCB6 inh 2: 102.0; ABCG2 inh: -0.7; FLuc inh counter: 6.1; Diaphorase act: 0.8

What do the screens show for `CC(=O)Nc1ccc2c(c1)ncn2-c1ccc(C)cc1`?
ABCB1 inh: 0.1; FLuc stim CS: 0.5; ABCB6 inh 2: 102.0; ABCG2 inh: 0.8; FLuc inh counter: 53.0*; Diaphorase act: 1

How did Cc1cccc(-c2cc3c(nn2)-c2ccccc2C3=O)c1 do in these assays?
ABCB1 inh: 1.5; FLuc stim CS: 0.4; ABCB6 inh 2: 101.0; ABCG2 inh: 6.2; FLuc inh counter: 61.7*; Diaphorase act: 0.8

How did CC(C)Oc1cccc(-c2cc(C(=O)N3CCN(c4ncccn4)CC3)c3ccccc3n2)c1 do in these assays?
ABCB1 inh: 2.8; FLuc stim CS: 0.6; ABCB6 inh 2: 87.0; ABCG2 inh: 3.7; FLuc inh counter: 38.9; Diaphorase act: 1

Results for O=C(O)/C=C/c1cccc(NC(=O)c2ccc(Cl)cc2)c1 ?
ABCB1 inh: 0.5; FLuc stim CS: 0.3; ABCB6 inh 2: 100.0; ABCG2 inh: -0.5; FLuc inh counter: 67.6*

What do the screens show for `CC(C)c1ccc2oc3nc(N)c(C(=O)O)cc3c(=O)c2c1`?
FLuc stim CS: 0.1; ABCG2 inh: 1.6; FLuc inh counter: 94.8*; Diaphorase act: 0.8

How did Cc1csc(NC(=O)c2ccc(OCC3CCCO3)cc2)n1 (centres undefined) do in these assays?
ABCB1 inh: 0.4; FLuc stim CS: 0.3; ABCB6 inh 2: 102.0; ABCG2 inh: 8.9; FLuc inh counter: 73.6*; Diaphorase act: 1

Compound activity (PubChem BioAssay)
